Compound activity: PubChem, The Scripps Research Institute Molecular Screening Center
A selection: hits, their analogues and other compounds. The true share with any hit is near 3.7%.
TAAR1 antagonist: human TAAR1 antagonists, primary screen, Fluo-8 calcium fluorescence, CHO RD-HGA16 cells. AID 624466, 2012. 360,000 compounds, 1.5% hits. Trace amine-associated receptor 1 (Homo sapiens), Q96RJ0. antagonist. inhibition, % at 3 µM;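 active = inhibition above a per-plate cutoff, the mean inhibition of test compounds on that plate plus 3 SD, cut at about 49% in these data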;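 note: 0% = DMSO plus EC80 beta-PEA response and 100% = DMSO alone without agonist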
Target sequence (Q96RJ0 whole entry, looked up): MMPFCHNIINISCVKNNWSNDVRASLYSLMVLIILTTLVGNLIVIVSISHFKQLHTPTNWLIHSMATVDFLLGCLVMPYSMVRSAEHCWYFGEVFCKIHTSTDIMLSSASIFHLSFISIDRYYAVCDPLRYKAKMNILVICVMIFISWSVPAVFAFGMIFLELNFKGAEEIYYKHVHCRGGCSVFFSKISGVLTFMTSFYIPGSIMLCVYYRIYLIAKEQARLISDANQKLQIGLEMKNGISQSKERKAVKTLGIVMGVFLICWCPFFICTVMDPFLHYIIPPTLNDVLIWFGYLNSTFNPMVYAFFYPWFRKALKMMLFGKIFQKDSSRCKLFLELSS
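Test system: RD-HGA16 CHO cells with stable hTAAR1 and Gα16 / Probe or stimulus: EC80 β-phenethylamine stimulus / Times: seeding 17-24 h prior, 75-min 37 °C, 30-min RT dye loading / Detection: Fluo-8 calcium-sensitive fluorescence / Read-out basis: % inhibition scaled between DMSO and EC80 PEA controls / Repeats: singlicate, one well per test compound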
NS3 helicase inh: inhibitors of HCV NS3 helicase, primary screen, biochemical, Cy5 molecular beacon fluorescence | inhibition, % at 10.9 µM | 290,000 compounds, 0.56% hits | Hepatitis C virus NS3 helicase | AID 1800, 2009 | NS3 helicase DNA unwinding;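 active = inhibition above the mean of all tested compounds plus 3 SD, set per campaign, cut at about 35% in these data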;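 note: 0% = DMSO wells and 100% = thioflavine S control wells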
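assay system = NS3 helicase fragment of HCV | buffer or medium = MOPS pH 6.5, MgCl2, DTT, Tween20, BSA | timing = 60 min unwinding reaction at 25 °C after ATP addition | signal = Cy5 beacon fluorescence read at start and 1 h | read-out basis = % inhibition of unwinding | control set = low DMSO, high thioflavine S at 110 µM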
rCAG binder: binders of r(CAG) RNA repeats, primary screen, biochemical, fluorescence. r(CAG) RNA repeat, TO-PRO-1 dye displacement fluorescence. inhibition, % at 3 µM. 370,000 compounds, 1.3% hits. AID 651821, 2012;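 active = inhibition above the plate cutoff, the mean of all test compounds on that plate plus 3 SD, cut at about 35% in these data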;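 note: 0% = DMSO alone and 100% = 100 µM mitoxantrone as full dye displacement; higher means more dye released from RNA so lower well fluorescence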
HCV core dimer: inhibitors of HCV core protein dimerization, primary screen, biochemical, TR-FRET, high-throughput; 300,000 compounds, 0.33% hits; AID 1899, 2009; inhibition, % at 5 µM; TR-FRET GST/Flag-core106 dimerization, 1536-well;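 active = inhibition above the mean of all tested compounds plus 3 SD, set per screening campaign, cut at about 45% in these data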
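Assay system: Tagged HCV core106 pair (GST and Flag) | Buffer or medium: KF-containing HEPES buffer, pH 7.45, DTT, CHAPS, BSA | Also added: Eu donor and XL665 acceptor anti-tag antibodies | Dosing: One concentration, 5 µM, in 0.5% DMSO | Timing: 4 h at 22.5 °C | Technique: TR-FRET 671 and 617 nm emission | Repeats: Singlicate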
TAAR1 agonist: human TAAR1 agonists, primary screen, Fluo-8 calcium fluorescence, CHO RD-HGA16 cells; vehicle wells 0%, saturating PEA agonist 100%; activation, % at 3 µM; 360,000 compounds, 0.99% hits;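 active = activation above the mean activation of all test compounds in the run plus 3 SD, cut at about 38% in these data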
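Benchmarks: low control DMSO, high control PEA (EC100); System: CHO RD-HGA16 cells carrying human TAAR1 plus Gα16; Detection: Fluo-8 fluorescence, 5 s baseline then 140 s kinetic read; Schedule: 17-24 h plating, Fluo-8 75 min 37 °C, 30 min RT; Read-out basis: % activation from peak over basal fluorescence ratio, DMSO-to-PEA scaled.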
TAAR1 ag confirm: human TAAR1 agonists, retest of hits, confirmation, Fluo-8 calcium fluorescence, CHO RD-HGA16 cells; shares compounds with TAAR1 agonist; scaled: DMSO 0%, maximal phenethylamine 100%; activation, % at 3 µM; 2,400 compounds, 82% hits;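 active = activation above a cutoff set at the run's mean compound activation plus 3 SD, cut at about 39% in these data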
Ga16 nonsel ag: nonselective calcium mobilization agonists, CHO-Ga16 cells, counter-screen for hTAAR1 agonist project, cell-based, fluorescence, CHO-Ga16 parental line; shares compounds with TAAR1 agonist; Fluo-8 calcium fluorescence; normalized to maximal ATP response, DMSO zero; activation, % at 3 µM; 2,400 compounds, 50% hits;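 active = activation above the run cutoff, the mean activation over all tested wells plus 3 SD, cut at about 12% in these data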;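 note: 0% = DMSO wells and 100% = maximal ATP response on the peak over basal ratio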
TAAR1 desens: TAAR1 desensitization by agonist hits, confirmation, counter-screen for TAAR1 agonist project, cell-based, fluorescence, tachyphylaxis; inhibition, % at 3 µM; shares compounds with TAAR1 agonist; 2,400 compounds, 46% hits; CHO RD-HGA16 hTAAR1, Fluo-8 calcium, beta-PEA response inhibition;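 active = inhibition above the run cutoff, the mean inhibition of all test compounds plus 3 SD, cut at about 49% in these data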;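 note: beta-PEA stimulus applied at its EC80; loss of beta-PEA calcium signal after compound pretreatment read as receptor desensitization; 0% = DMSO with beta-PEA at EC80 and 100% = DMSO alone without agonist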
Ga16 nonsel ant: inhibition of ATP-evoked calcium response in CHO-Ga16 cells, counter-screen for TAAR1 agonist project, cell-based, fluorescence; inhibition, % at 3 µM; shares compounds with TAAR1 agonist; CHO-Ga16 ATP-induced calcium, Fluo-8 fluorescence; 2,400 compounds, 39% hits;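 active = inhibition above the plate's mean compound inhibition plus 3 SD, computed per plate, cut at about 22% in these data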;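 note: 0% = EC80 ATP with DMSO and 100% = DMSO wells without ATP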
* = called active by the depositor; . = no result given.

SMILES | TAAR1 antagonist | NS3 helicase inh | rCAG binder | HCV core dimer | TAAR1 agonist | TAAR1 ag confirm | Ga16 nonsel ag | TAAR1 desens | Ga16 nonsel ant
Cc1ccc(S(=O)(=O)c2c(C)nn(C(C)(C)C)c2OC(=O)c2cccs2)cc1 | -5.7 | 1.6 | -6.5 | 18.6 | 1.0 | . | . | . | .
O=C(COC(=O)c1ccc(O)cc1)Nc1ccc(OC(F)F)cc1 | 3.4 | 29.2 | 0.7 | -2.3 | 66.2* | 49.0* | 7.2 | 29.4 | 16.4
CCCCc1c(Cc2ccccc2)ncn1CCc1ccccc1OC | 55.4* | . | 1.4 | . | 49.4* | 68.5* | 7.0 | 59.9* | 55.8*
CCCN1C(=O)S/C(=C\c2ccc(N3CCOCC3)o2)C1=O | 40.4 | 16.3 | 9.5 | -23.7 | 56.1* | 59.6* | 53.1* | 44.6 | 43.9*
N#CC1=C(N)OC2=C(CC/C2=C\c2ccccc2)C1c1ccccc1 (configuration not stated) | 70.7* | 29.6 | -3.4 | 55.1* | 64.2* | 45.6* | 68.7* | 67.1* | 77.1*
COC(=O)[C@H](C(C)C)N(CCCc1cn(Cc2ccc(C)cc2)nn1)S(=O)(=O)c1ccccc1Br | . | . | 4.4 | . | . | . | . | . | .
COc1ccc(CNC(=O)c2sc(=O)n(Cc3ccccc3C)c2C)cc1 | 70.3* | . | -0.5 | . | 105.7* | 121.8* | 82.1* | 84.7* | 53.8*
Cc1ccc(-n2nc3c(=O)n(CCCC(=O)NCCc4ccccc4)nc(C)c3c2C)cc1 | -23.0 | 2.3 | -3.9 | -4.1 | 41.0* | 36.2 | 5.0 | -0.6 | 8.0
Cc1noc(C)c1COC(=O)c1cccc(S(=O)(=O)N2CCOCC2)c1 | 16.2 | . | -9.9 | -6.7 | 48.4* | 3.3 | 1.2 | -0.6 | 7.7
CCC(C)[C@H]1CNCCN1CCc1cc(C(F)(F)F)cc(C(F)(F)F)c1 (some centres not stated) | -35.6 | . | 3.7 | -26.3 | 48.6* | 59.4* | 22.5* | 3.2 | 10.0
O=[N+]([O-])c1ccc(NC(=S)N2CCc3ccccc3C2)cc1 | 30.5 | 0.7 | 9.3 | 1.0 | 60.5* | 80.8* | 10.5 | 63.3* | 21.7*
O=C(c1cc(F)ccc1F)N(Cc1ccccn1)CC1CCCO1 (configuration not stated) | . | . | 1.8 | . | . | . | . | . | .
O=C1OC(N2CCN(C(=O)c3ccco3)CC2)c2ccccc21 (configuration not stated) | 10.9 | 2.9 | -1.9 | -6.9 | 51.6* | 65.5* | 0.4 | 16.6 | 8.2
Cc1nc2cc(C(=O)N3CCN(C(=O)C(C)(C)C)CC3)ccc2n1C1CCCC1 | . | . | -0.8 | . | . | . | . | . | .
Cc1ccc(C(=O)NNC(=S)NC(=O)COc2ccccc2)cc1 | 74.0* | -2.8 | 2.5 | 2.6 | 142.0* | 129.9* | 111.0* | 88.7* | 68.2*
COc1ccc(CN2C(=O)[C@@](O)(c3cccn3C)c3cc(F)ccc32)cc1 | . | . | 2.4 | . | . | . | . | . | .
CNc1ccccc1C(=O)OC(C)C(=O)Nc1ccc(S(=O)(=O)N2CCCC2)cc1 (configuration not stated) | -13.1 | -27.4 | 7.2 | 10.3 | 5.6 | . | . | . | .
O=C(CN1CCC(NC(=O)Nc2ccc(Cl)cc2)CC1)Nc1ccc2c(c1)OCCO2 | . | . | 5.2 | . | . | . | . | . | .
Cn1cc(CN2CCC(C(=O)NC(c3ccc(F)cc3)c3ccc4ccccc4n3)CC2)c2ccccc21 (configuration not stated) | 51.8* | . | 0.9 | . | 53.1* | -4.4 | 31.6* | 104.4* | 51.5*
CCNC(=O)c1cc2c(c(-c3cccc(-c4cncnc4)c3)n1)[C@@H](CCO)N(C(C)=O)C2 | -23.2 | . | 3.7 | . | 2.5 | . | . | . | .
FC(F)(F)c1cc(CCN2CCNC[C@@H]2CC2CCCCC2)cc(C(F)(F)F)c1 | 43.1 | . | 4.4 | . | 61.2* | 52.3* | 60.4* | 27.1 | 68.4*
CCOc1ccc(NC2=NCC(=O)N2CCc2ccccc2)cc1 | 43.9 | -4.4 | -6.5 | -10.4 | 70.2* | 81.0* | 41.5* | 81.8* | 52.3*
CCOC(=O)c1c(NC(=O)CN2C(=O)NC(C)(c3ccc(OC(F)F)cc3)C2=O)sc(C)c1C (configuration not stated) | 53.3* | 17.7 | 1.0 | 10.3 | 87.2* | 97.5* | 42.0* | 85.7* | 51.5*
Cc1ccc(NS(=O)(=O)c2ccc(C(=O)N3CCCC(C(F)(F)F)C3)cc2)cc1 (configuration not stated) | 89.1* | . | -5.3 | 1.4 | 141.8* | 125.2* | 90.0* | 88.4* | 48.5*
Cn1cc(CC(=O)Nc2ccc(Nc3cccnc3)c(Br)c2)c2ccccc21 | 27.3 | . | 8.6 | . | 1.4 | . | . | . | .
SMILES | TAAR1 antagonist | NS3 helicase inh | rCAG binder | HCV core dimer | TAAR1 agonist | TAAR1 ag confirm | Ga16 nonsel ag | TAAR1 desens | Ga16 nonsel ant
CCCC1CCC2(CCC(=O)N2CCC#N)CC1 (configuration not stated) | . | . | -1.4 | . | . | . | . | . | .
Cc1cc(=O)n2[nH]c(-c3ccsc3-n3c(C)ccc3C)cc2n1 | -12.9 | 32.1 | 26.5 | 37.9 | 1.7 | . | . | . | .
N#C/C(=C\c1ccc(O)cc1)C(=O)NCc1cccc(Cl)c1 | 37.5 | -18.0 | 4.0 | -3.6 | 63.0* | 74.8* | 36.7* | 35.7 | 26.1*
O=C(CCc1nc2ccccc2c(=O)[nH]1)NCC(=O)Nc1ccc(F)c(F)c1 | 7.6 | . | 4.6 | 0.7 | 2.6 | . | . | . | .
COc1cc([N+](=O)[O-])ccc1NC(=O)c1cccc(NC(=O)C(C)C)c1 | -8.8 | -13.3 | 4.7 | -0.1 | 11.6 | . | . | . | .
CC(C)(C)C(=O)Nc1sc(-c2ccccc2)cc1C(=O)O | 2.7 | 11.6 | 18.4 | 4.4 | -0.8 | . | . | . | .
O=C(N[C@H](C(=O)N1CCC[C@H]1C(=O)NCc1ccccc1)C1CCCCC1)c1ccc(Cl)c(Cl)c1 | -26.0 | . | 1.2 | . | -1.4 | . | . | . | .
